What all share (assay type): functional
Assay [1] in a line: Compound was tested for the in vitro MC proliferation Inhibitory activity at a dose of 0.1 uM against normal human mesangial cells. The gist of the method: (§1)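 Normal human glomerular mesangial cells grown in MCDB131 with 5% FBS, amphotericin B and gentamycin. Plated at 2 × 10⁴ cells/well for 3 days, then serum-free 4 days. Exposed to compound in DMEM + 2% FBS for 18 h with 1 μCi/mL [³H]thymidine. TCA-insoluble counts read; four wells per concentration. Inhibition % = (control − sample)/(control − DMEM blank).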

A short description of assay [2]: Compound was tested for the in vitro MC proliferation Inhibitory activity at a dose of 1 uM against normal human mesangial cells. The procedure, abridged:
as §1

The nature of assay [3]: Compound was tested for the in vitro MC proliferation Inhibitory activity at a dose of 10 uM against normal human mesangial cells. The procedure, abridged: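 Normal human glomerular mesangial cells kept in MCDB131 with amphotericin B, gentamycin and 5% FBS. Seeded 2 × 10⁴ cells/well, grown 3 days, serum-starved 4 days. Then given compound in DMEM + 2% FBS for 18 h with 1 μCi/mL [³H]thymidine. TCA-insoluble counts read by scintillation, four wells per concentration. Inhibition % = (control − sample)/(control − blank), where blank is DMEM alone.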

The test system of assay [4] is RPTEC. Nature of the assay: Compound was evaluated for the renal proximal tubular epithelial cell ( RPTEC) proliferation assay using RPTEC''s at a dose of 1 uM. To be noted: Homo sapiens. The gist of the method: (§2)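 Human renal proximal tubular epithelial cells handled as in the mesangial assay: plated 2 × 10⁴ cells/well for 3 days, serum-starved 4 days. Then 18 h in DMEM + 2% FBS with compound and 1 μCi/mL [³H]thymidine. TCA-precipitable counts measured; four wells per concentration. % inhibition = (control − sample)/(control − blank).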

Assay [5] concerns RPTEC. Nature of the assay: Compound was evaluated for the renal proximal tubular epithelial cell (RPTEC) proliferation assay using RPTEC''s at a dose of 0.1 uM. To be noted: Homo sapiens. The gist of the method: as §2
Assay [6] relates to RPTEC. Description: Compound was evaluated for the renal proximal tubular epithelial cell (RPTEC) proliferation assay using RPTEC's at a dose of 10 uM. To be noted: Homo sapiens. The gist of the method:
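Human renal proximal tubular epithelial cells, run by the same [³H]thymidine method as the mesangial assay. Compound added in DMEM + 2% FBS for 18 h after serum-free pre-incubation. DNA synthesis taken as TCA-insoluble counts, four wells per concentration. Inhibition % = (control − sample)/(control − blank), where blank is DMEM alone.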

What is called inhibition is the relative decrease from the control value, in per cent. With `Cc1c(Cc2c(Cl)cccc2Cl)c(=O)oc2cc(OCC(=O)OCC(=O)c3ccc(Cl)cc3)ccc12`, the inhibition at 0.1 µM in assay [1] came to 72%; in the assay with RPTEC [5] it was 16%. Besides, the inhibition at 1 µM in assay [2] turned out to be 74%; in the assay on RPTEC [4], 6%. For the same compound, the inhibition at 10 µM turned out to be 80% in assay [3] and 21% with RPTEC [6].

Take `CCOP(=O)(Cc1ccc(C(=O)Nc2nc(-c3ccccc3)ns2)cc1)OCC`: the figures for the inhibition at 0.1 µM (in assay [1]; in the assay with RPTEC [5]) were 62% and 33%, respectively. In addition, the inhibition at 1 µM worked out at 85% in assay [2] and 61% with RPTEC [4]. Moreover, the inhibition at 10 µM was 108% in assay [3] and 96% in the assay with RPTEC [6].

As for `CCOC(=O)c1cc(NC(=O)NC(=O)c2c(Cl)cccc2Cl)ccc1Oc1cncc(Cl)c1`, the figures for the inhibition at 0.1 µM (in assay [1]; in the assay on RPTEC [5]) were 90% and -1%, respectively. Besides, the inhibition at 1 µM in assay [2] is 105%; in the assay on RPTEC [4] it was 32%. The values for the inhibition at 10 µM (in assay [3]; in the assay with RPTEC [6]) were 112% and 96%, respectively.

Consider `CCOP(=O)(Cc1ccc(C(=O)Nc2ccc(Br)cc2C#N)cc1)OCC` [IBROLIPIM], for which the inhibition at 10 µM in assay [3] worked out at 56%; in the assay on RPTEC [6], 77%.

As to `CCOP(=O)(Cc1ccc(C(=O)Nc2nc3c(OC)cc(OC)cc3s2)cc1)OCC`, the inhibition at 0.1 µM in assay [1] turned out to be 59%; in the assay with RPTEC [5] it was 33%. Further, the inhibition at 1 µM in assay [2] is 59%; in the assay with RPTEC [4], 39%. Further, the inhibition at 10 µM amounted to 108% in assay [3] and 103% in the assay with RPTEC [6].

In the case of `CO/C(O)=C(/C=N/c1ccc(Oc2ccccc2OC(C)C)nc1)NC(=O)c1ccccc1`, the results for the inhibition at 0.1 µM (in assay [1]; in the assay on RPTEC [5]) were 68% and 2%, respectively. Also, the inhibition at 1 µM in assay [2] amounted to 73%; in the assay with RPTEC [4], 12%. Also, the results for the inhibition at 10 µM (in assay [3]; in the assay with RPTEC [6]) were 82% and 8%, respectively.

In the case of `CCOP(=O)(Cc1ccc(C(=O)Nc2ccccn2)cc1)OCC`, the inhibition at 0.1 µM in assay [1] was determined as 62%; with RPTEC [5] it was 23%. The inhibition at 1 µM in assay [2] is 65%; in the assay on RPTEC [4] it was 32%. The inhibition at 10 µM in assay [3] was determined as 68%; in the assay on RPTEC [6], 60%.

In the case of `CCOP(=O)(Cc1ccc(C(=O)Nc2cc(-c3ccc(Cl)cc3)no2)cc1)OCC`, the inhibition at 0.1 µM in assay [1] came to 69%; with RPTEC [5], 30%. Moreover, the inhibition at 1 µM was determined as 91% in assay [2] and 88% with RPTEC [4]. Moreover, the results for the inhibition at 10 µM (in assay [3]; in the assay on RPTEC [6]) were 94% and 99%, respectively.

`Cc1c(Cc2c(Cl)cccc2Cl)c(=O)oc2cc(OCC(=O)OCC(=O)c3ccccc3)ccc12`: the inhibition at 0.1 µM in assay [1] worked out at 49%; in the assay on RPTEC [5], 35%. Further, the inhibition at 1 µM in assay [2] is 60%; in the assay on RPTEC [4] it was 24%. The inhibition at 10 µM in assay [3] amounted to 66%; in the assay on RPTEC [6], 31%.

For the origin of these results see ChEMBL document CHEMBL1134527, “Discovery of novel mesangial cell proliferation inhibitors using a three-dimensional database searching method” (2001).
